Results: paper PMC10523135 (RSC Advances, 2023)

Legend:
Type in all cases: cell-based
[1] = tested on: HeLa (human cervical cancer cell line); assay: CCK-8 antiproliferative assay, HeLa; conditions: 48 h, read-out: IC50 (μM) ± SD Hela
Procedure, shortened: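 HeLa cells were grown in RPMI 1640 with 10% FBS and 1% penicillin/streptomycin at 37 °C, 5% CO2. They were seeded at 5 × 10^4 cells per well and left 24 h. Test compound was diluted from […] DMSO stock into medium, with final DMSO below 0.1%, and exposure lasted 48 h. CCK-8 was then added for 2 h at 37 °C and absorbance read at 450 nm. IC50 came from viability data; experiments were done three times.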

[2] = tested on: MCF-7 (human breast cancer cell line); assay: CCK-8 antiproliferative assay, MCF-7; conditions: MCF7, 48 h, read-out: IC50 (μM) ± SD MCF-7
[3] = tested on: A549 (human lung cancer cell line); assay: CCK-8 antiproliferative assay, A549; conditions: A549, 48 h, read-out: IC50 (μM) ± SD A549

IC50 [1] [µM] | IC50 [2] [µM] | IC50 [3] [µM] | Compound
8.35 ± 0.47 | > 20 | – | CNC(=O)c1c(C)oc2cc(Oc3ncnc4cc(OC)c(OC)cc34)ccc12 [Fruquintinib]
1.03 ± 0.33 | – | 3.54 ± 0.25 | O=C(CCCCCCC(=O)Nc1ccccc1)NO [SAHA]
